ChEMBL document CHEMBL4138196, “Discovery and structure-activity relationship of novel 4-hydroxy-thiazolidine-2-thione derivatives as tumor cell specific pyruvate kinase M2 activators” (Eur J Med Chem, 2018)

Tests used:
[1] = molecular target: Pyruvate kinase PKM (Homo sapiens, UniProt P14618); assay: Activation of N-terminal His -tagged human PKM2 expressed in Escherichia coli BL21 using PEP as substrate measured at 30 secs intervals for between 3 and 6 mins by fluorescent pyruvate kinase-lactate dehydrogenase coupled assay
Pyruvate kinase PKM, sequence (P14618 whole entry): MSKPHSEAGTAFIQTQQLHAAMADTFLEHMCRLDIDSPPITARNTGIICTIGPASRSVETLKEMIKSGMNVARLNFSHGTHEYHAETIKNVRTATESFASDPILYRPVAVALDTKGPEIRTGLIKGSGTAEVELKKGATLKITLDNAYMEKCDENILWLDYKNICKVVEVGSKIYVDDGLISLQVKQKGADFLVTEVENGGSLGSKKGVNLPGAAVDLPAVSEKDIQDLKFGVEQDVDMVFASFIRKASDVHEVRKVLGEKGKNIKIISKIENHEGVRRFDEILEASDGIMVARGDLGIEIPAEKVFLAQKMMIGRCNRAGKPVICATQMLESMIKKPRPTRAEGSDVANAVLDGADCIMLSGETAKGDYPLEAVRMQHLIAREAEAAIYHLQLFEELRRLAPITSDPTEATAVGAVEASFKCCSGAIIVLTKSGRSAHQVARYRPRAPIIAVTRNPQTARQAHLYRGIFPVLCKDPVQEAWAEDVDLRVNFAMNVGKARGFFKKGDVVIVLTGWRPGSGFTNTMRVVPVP

[2] = tested on: NCI-H1299; assay: Antiproliferative activity against human H1299 cells after 48 hrs by MTS assay; assay type: functional, cell-based; conditions: NCI-H1299, 48 h
How it was run: (§1)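 Cells grown in RPMI 1640 with 9% FBS at 37°C, 5% CO2. 3000-10000 cells/well were left to attach 12 h, then given compound at five concentrations, or DMSO as vehicle control, for 48 h. MTS was added for 3 h at 37°C and absorbance read at 490 nm. IC50 (50% growth inhibition) was taken from triplicate dose-response curves.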

[3] = tested on: HCT-116; assay: Antiproliferative activity against human HCT116 cells after 48 hrs by MTS assay; assay type: functional, cell-based; conditions: HCT-116, 48 h; how it was run: as §1
[4] = tested on: HeLa; assay: Antiproliferative activity against human HeLa cells after 48 hrs by MTS assay; assay type: functional, cell-based; how it was run: as §1
[5] = tested on: PC-3; assay: Antiproliferative activity against human PC3 cells after 48 hrs by MTS assay; assay type: functional, cell-based; conditions: PC-3, 48 h; how it was run: as §1
[6] = Antiproliferative activity against HELF after 48 hrs by MTS assay; parameters: species or system Homo sapiens; how it was run: as §1

## COc1ncccc1CN1C(=S)SCC1(O)c1ccc(NS(=O)(=O)c2ccc3c(c2)OCCO3)cc1 (stereo not given)
[1]
  AC50: > 20 µM
[2]
  IC50: 0.83 µM
[3]
  IC50: 0.74 µM
[4]
  IC50: 0.41 µM
[5]
  IC50: 1.13 µM
[6]
  IC50: 10.4 µM

## CC(=O)O[C@H]1C(=O)[C@@]2(C)[C@H]([C@H](OC(=O)c3ccccc3)[C@]3(O)C[C@H](OC(=O)[C@H](O)[C@@H](NC(=O)c4ccccc4)c4ccccc4)C(C)=C1C3(C)C)[C@]1(OC(C)=O)CO[C@@H]1C[C@@H]2O [PACLITAXEL]
[2]
  IC50: 7.83 µM
[3]
  IC50: 1.37 µM
[5]
  IC50: 4.57 µM

## O=S(=O)(Nc1ccc(C2(O)CSC(=S)N2Cc2cccnc2)cc1)c1ccccc1 (stereo not given)
[1]
  AC50: 2.96 µM
[2]
  IC50: 1.44 µM
[3]
  IC50: 1.7 µM
[4]
  IC50: 0.45 µM
[5]
  IC50: 0.99 µM

## O=S(=O)(Nc1ccc(C2(O)CSC(=S)N2Cc2cccnc2)cc1)c1cccc2cccnc12 (stereo not given)
[1]
  AC50: 0.52 µM
[2]
  IC50: 2.43 µM
[3]
  IC50: 2.11 µM
[4]
  IC50: 0.84 µM
[5]
  IC50: 2.35 µM

## O=S(=O)(Cc1ccccc1)Nc1ccc(C2(O)CSC(=S)N2Cc2cccnc2)cc1 (stereo not given)
[1]
  AC50: 7.24 µM
[2]
  IC50: 1.55 µM
[3]
  IC50: 3.32 µM
[4]
  IC50: 1.26 µM
[5]
  IC50: 2.44 µM

## O=[N+]([O-])c1ccc(S(=O)(=O)Nc2ccc(C3(O)CSC(=S)N3Cc3cccnc3)cc2)cc1 (stereo not given)
[1]
  AC50: > 20 µM
[2]
  IC50: 1.22 µM
[3]
  IC50: 2.72 µM
[4]
  IC50: 0.26 µM
[5]
  IC50: 1.31 µM

## Cc1cccc(S(=O)(=O)Nc2ccc(C3(O)CSC(=S)N3Cc3cccnc3)cc2)c1 (stereo not given)
[1]
  AC50: 6.25 µM
[2]
  IC50: 1.68 µM
[3]
  IC50: 1.73 µM
[4]
  IC50: 1.14 µM
[5]
  IC50: 1.11 µM

## O=S(=O)(Nc1ccc(C2(O)CSC(=S)N2Cc2cccnc2)cc1)c1ccccc1-c1ccccc1 (stereo not given)
[1]
  AC50: > 20 µM
[2]
  IC50: 2.7 µM
[3]
  IC50: 6.11 µM
[4]
  IC50: 1.1 µM
[5]
  IC50: 2.81 µM

## O=S(=O)(Nc1ccc(C2(O)CSC(=S)N2Cc2cccnc2)cc1)c1ccccc1N1CCOCC1 (stereo not given)
[1]
  AC50: > 20 µM
[2]
  IC50: 1.24 µM
[3]
  IC50: 3.45 µM
[4]
  IC50: 1.33 µM
[5]
  IC50: 8.62 µM

## Cc1ccc(S(=O)(=O)Nc2ccc(C3(O)CSC(=S)N3Cc3cccnc3)cc2)cc1 (stereo not given)
[1]
  AC50: > 20 µM
[2]
  IC50: 1.2 µM
[3]
  IC50: 2.18 µM
[4]
  IC50: 0.44 µM
[5]
  IC50: 0.94 µM

## O=S(=O)(Nc1ccc(C2(O)CSC(=S)N2Cc2ccc3nccn3c2)cc1)c1ccc2c(c1)OCCO2 (stereo not given)
[1]
  AC50: 7.07 µM
[2]
  IC50: 0.79 µM
[3]
  IC50: 0.77 µM
[4]
  IC50: 0.45 µM
[5]
  IC50: 1.33 µM
[6]
  IC50: 4.91 µM

## O=S(=O)(Nc1ccc(C2(O)CSC(=S)N2Cc2cccnc2)cc1)c1ccccc1F (stereo not given)
[1]
  AC50: > 20 µM
[2]
  IC50: 1.45 µM
[3]
  IC50: 1.18 µM
[4]
  IC50: 0.55 µM
[5]
  IC50: 2.68 µM

## O=C1CCc2cc(S(=O)(=O)Nc3ccc(C4(O)CSC(=S)N4Cc4cccnc4)cc3)ccc2N1 (stereo not given)
[1]
  AC50: 0.74 µM
[2]
  IC50: 1.65 µM
[3]
  IC50: 1.64 µM
[4]
  IC50: 0.71 µM
[5]
  IC50: 4.29 µM

## Cc1ccccc1S(=O)(=O)Nc1ccc(C2(O)CSC(=S)N2Cc2cccnc2)cc1 (stereo not given)
[1]
  AC50: 1.19 µM
[2]
  IC50: 1.63 µM
[3]
  IC50: 2.41 µM
[4]
  IC50: 0.55 µM
[5]
  IC50: 1.58 µM

## Cc1cc(C)c(S(=O)(=O)Nc2ccc(C3(O)CSC(=S)N3Cc3cccnc3)cc2)c(C)c1 (stereo not given)
[1]
  AC50: > 20 µM
[2]
  IC50: 1.75 µM
[3]
  IC50: 1.65 µM
[4]
  IC50: 0.94 µM
[5]
  IC50: 1.33 µM

## N#Cc1ccc(S(=O)(=O)Nc2ccc(C3(O)CSC(=S)N3Cc3cccnc3)cc2)cc1 (stereo not given)
[1]
  AC50: > 20 µM
[2]
  IC50: 1.47 µM
[3]
  IC50: 1.8 µM
[4]
  IC50: 0.77 µM
[5]
  IC50: 4.11 µM

## CS(=O)(=O)c1cccc(-c2ccc(CN3C(=S)SCC3(O)c3ccc(NS(=O)(=O)c4ccc5c(c4)OCCO5)cc3)cn2)c1 (stereo not given)
[1]
  AC50: 17.6 µM
[2]
  IC50: 1.02 µM
[3]
  IC50: 0.92 µM
[4]
  IC50: 0.51 µM
[5]
  IC50: 1.35 µM

## O=c1ccc2cc(S(=O)(=O)Nc3ccc(C4(O)CSC(=S)N4Cc4cccnc4)cc3)ccc2o1 (stereo not given)
[1]
  AC50: > 20 µM
[2]
  IC50: 1.65 µM
[3]
  IC50: 1.41 µM
[4]
  IC50: 0.69 µM
[5]
  IC50: 2.4 µM

## CN(c1ccc(C2(O)CSC(=S)N2Cc2cccnc2)cc1)S(=O)(=O)c1cccc2cccnc12 (stereo not given)
[1]
  AC50: > 20 µM
[2]
  IC50: 2.47 µM
[3]
  IC50: 2.32 µM
[4]
  IC50: 0.93 µM
[5]
  IC50: 6.15 µM

## O=S(=O)(Nc1ccc(C2(O)CSC(=S)N2Cc2cccnc2)cc1)c1ccc(F)cc1 (stereo not given)
[1]
  AC50: > 20 µM
[2]
  IC50: 1.31 µM
[3]
  IC50: 3.5 µM
[4]
  IC50: 0.57 µM
[5]
  IC50: 1.4 µM

## O=S(=O)(Nc1ccc(C2(O)CSC(=S)N2Cc2cnccn2)cc1)c1ccc2c(c1)OCCO2 (stereo not given)
[1]
  AC50: 2.15 µM
[2]
  IC50: 1.72 µM
[3]
  IC50: 0.85 µM
[4]
  IC50: 0.55 µM
[5]
  IC50: 0.92 µM

## COc1ccc(Cl)cc1S(=O)(=O)Nc1ccc(C2(O)CSC(=S)N2Cc2cccnc2)cc1 (stereo not given)
[1]
  AC50: > 20 µM
[2]
  IC50: 1.62 µM
[3]
  IC50: 3.69 µM
[4]
  IC50: 1.11 µM
[5]
  IC50: 4.51 µM

## O=C1COc2ccc(S(=O)(=O)Nc3ccc(C4(O)CSC(=S)N4Cc4cccnc4)cc3)cc2N1 (stereo not given)
[1]
  AC50: > 20 µM
[2]
  IC50: 2.12 µM
[3]
  IC50: 1.84 µM
[4]
  IC50: 0.78 µM
[5]
  IC50: 1.95 µM

## O=[N+]([O-])c1ccccc1S(=O)(=O)Nc1ccc(C2(O)CSC(=S)N2Cc2cccnc2)cc1 (stereo not given)
[1]
  AC50: > 20 µM
[2]
  IC50: 1.75 µM
[3]
  IC50: 2.3 µM
[4]
  IC50: 0.61 µM
[5]
  IC50: 3.87 µM

## O=[N+]([O-])c1cccc(-c2ccccc2S(=O)(=O)Nc2ccc(C3(O)CSC(=S)N3Cc3cccnc3)cc2)c1 (stereo not given)
[1]
  AC50: > 20 µM
[2]
  IC50: 2.96 µM
[3]
  IC50: 3.89 µM
[4]
  IC50: 1.4 µM
[5]
  IC50: 3.26 µM

## O=S(=O)(Nc1ccc(C2(O)CSC(=S)N2Cc2cccnc2)cc1)c1cccc(F)c1 (stereo not given)
[1]
  AC50: > 20 µM
[2]
  IC50: 1.14 µM
[3]
  IC50: 4.11 µM
[4]
  IC50: 0.48 µM
[5]
  IC50: 2.19 µM

## O=S(=O)(Nc1ccc(C2(O)CSC(=S)N2Cc2cccnc2)cc1)c1cccs1 (stereo not given)
[1]
  AC50: 1.47 µM
[2]
  IC50: 1.23 µM
[3]
  IC50: 1.44 µM
[4]
  IC50: 0.42 µM
[5]
  IC50: 1.25 µM

## O=S(=O)(Nc1ccc(C2(O)CSC(=S)N2CCc2cccnc2)cc1)c1ccc2c(c1)OCCO2 (stereo not given)
[1]
  AC50: > 20 µM
[2]
  IC50: 1.28 µM
[3]
  IC50: 1.04 µM
[4]
  IC50: 0.62 µM
[5]
  IC50: 2.16 µM

## O=S(=O)(Nc1ccc(C2(O)CSC(=S)N2Cc2cccnc2)cc1)c1cccc2ccccc12 (stereo not given)
[1]
  AC50: > 20 µM
[2]
  IC50: 1.53 µM
[3]
  IC50: 2.61 µM
[4]
  IC50: 0.63 µM
[5]
  IC50: 1.69 µM

## O=S(=O)(Nc1ccc(-c2csc(=S)n2Cc2cccnc2)cc1)c1cccc2cccnc12
[1]
  AC50: > 20 µM
[2]
  IC50: > 20 µM
[3]
  IC50: > 20 µM
[4]
  IC50: > 20 µM
[5]
  IC50: > 20 µM

## O=S(=O)(Nc1ccc(C2(O)CSC(=S)N2Cc2cnc3ccccc3c2)cc1)c1ccc2c(c1)OCCO2 (stereo not given)
[1]
  AC50: 1.75 µM
[2]
  IC50: 1.81 µM
[3]
  IC50: 1.28 µM
[4]
  IC50: 0.55 µM
[5]
  IC50: 1.28 µM

## CS(=O)(=O)Nc1ccc(C2(O)CSC(=S)N2Cc2cccnc2)cc1 (stereo not given)
[1]
  AC50: > 20 µM
[2]
  IC50: 1.25 µM
[3]
  IC50: 1.56 µM
[4]
  IC50: 0.86 µM
[5]
  IC50: 2.2 µM

## O=S(=O)(Nc1ccc(C2(O)CSC(=S)N2Cc2cccnc2)cc1)c1c[nH]c2ncccc12 (stereo not given)
[1]
  AC50: 1.41 µM
[2]
  IC50: 2 µM
[3]
  IC50: 1.55 µM
[4]
  IC50: 0.76 µM
[5]
  IC50: 1.26 µM
